The record followed here is ChEMBL document CHEMBL3813636, “Toward discovery of mutant EGFR inhibitors; Design, synthesis and in vitro biological evaluation of potent 4-arylamino-6-ureido and thioureido-quinazoline derivatives” (Bioorg Med Chem, 2016).

The target of assay [1] is T1, Epidermal growth factor receptor (Homo sapiens, UniProt P00533). In words: Inhibition of recombinant human EGFR expressed in baculovirus by fluorescence based assay.
In assay [2] the target is Receptor tyrosine-protein kinase erbB-2 (Homo sapiens, UniProt P04626). In words: Inhibition of His-tagged human recombinant Her2 (676 to 1255 residues) expressed in baculovirus by fluorescence based assay. A digest of the protocol:
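Her2 kinase activity was measured with an outsourced kinase-profiling service. It used a fluorescence-based coupled-enzyme format that exploits the differing sensitivity of phosphorylated and non-phosphorylated peptide substrates to proteolytic cleavage.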

In assay [3] the test system is Epidermal growth factor receptor (Homo sapiens), P00533 [L858R,T790M]. In words: Inhibition of EGFR L858R/T790M double mutant (unknown origin) expressed in mouse BaF/3 cells assessed as cell growth inhibition at 10 uM after 72 hrs by MTS assay. It counts as cell-based. A digest of the protocol: (§1)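 Ba/F3 cells carrying the listed double-mutant EGFR were exposed to 10 uM compound, and growth was read by MTS assay as percent growth relative to DMSO-treated cells. Experiments were repeated at least three times.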

Assay [4] has as its system Epidermal growth factor receptor (Homo sapiens), P00533 [UNDEFINED MUTATION]. In words: Inhibition of EGFR Del19/T790M double mutant (unknown origin) expressed in mouse BaF/3 cells assessed as cell growth inhibition at 10 uM after 72 hrs by MTS assay. The class given is cell-based. The gist of the method:
as §1

The nature of assay [5]: Antiproliferative activity against gefitinib-sensitive human PC9 cells assessed as cell viability after 72 hrs by cell titer-glo luminescence assay. The class given is functional, cell-based. As to conditions: PC-9, 72 h.
Assay [6] can be described thus: Antiproliferative activity against gefitinib-resistant human PC9/GR4 cells expressing Del19/T790M double mutant assessed as cell viability after 72 hrs by cell titer-glo luminescence assay. The class given is functional, cell-based. As to conditions: PC9/GR4, 72 h.
Assay [7] in a line: Potency index, ratio of gefitinib IC50 to compound IC50 for human PC9/GR4 cells expressing Del19/T790M double mutant. The class given is functional.
The nature of assay [8]: Cytotoxicity against human BT474 cells expressing Her2 assessed as reduction in cell viability after 72 hrs by cell titer-glo luminescence assay. As to conditions: BT-474, 72 h. The class given is functional, cell-based.
Assay [9] has as its target T1, Epidermal growth factor receptor. As to conditions: PC-9, at 10 µM.
The test system of assay [10] is Epidermal growth factor receptor (Homo sapiens), P00533 [UNDEFINED MUTATION]. As to conditions: PC9/GR4, at 10 µM.
In assay [11] the target is T1, Epidermal growth factor receptor. As to conditions: PC-9, at 10 µM. This is another data set of the same source.
The test system of assay [12] is Epidermal growth factor receptor (Homo sapiens), P00533 [UNDEFINED MUTATION]. As to conditions: PC9/GR4, at 10 µM. The source holds these as a separate data set.

The source made the active and inactive calls. The calls are words filed in the database; no cut-off is given here.

Receptor tyrosine-protein kinase erbB-2, sequence (P04626 whole entry, the tested form may be a part): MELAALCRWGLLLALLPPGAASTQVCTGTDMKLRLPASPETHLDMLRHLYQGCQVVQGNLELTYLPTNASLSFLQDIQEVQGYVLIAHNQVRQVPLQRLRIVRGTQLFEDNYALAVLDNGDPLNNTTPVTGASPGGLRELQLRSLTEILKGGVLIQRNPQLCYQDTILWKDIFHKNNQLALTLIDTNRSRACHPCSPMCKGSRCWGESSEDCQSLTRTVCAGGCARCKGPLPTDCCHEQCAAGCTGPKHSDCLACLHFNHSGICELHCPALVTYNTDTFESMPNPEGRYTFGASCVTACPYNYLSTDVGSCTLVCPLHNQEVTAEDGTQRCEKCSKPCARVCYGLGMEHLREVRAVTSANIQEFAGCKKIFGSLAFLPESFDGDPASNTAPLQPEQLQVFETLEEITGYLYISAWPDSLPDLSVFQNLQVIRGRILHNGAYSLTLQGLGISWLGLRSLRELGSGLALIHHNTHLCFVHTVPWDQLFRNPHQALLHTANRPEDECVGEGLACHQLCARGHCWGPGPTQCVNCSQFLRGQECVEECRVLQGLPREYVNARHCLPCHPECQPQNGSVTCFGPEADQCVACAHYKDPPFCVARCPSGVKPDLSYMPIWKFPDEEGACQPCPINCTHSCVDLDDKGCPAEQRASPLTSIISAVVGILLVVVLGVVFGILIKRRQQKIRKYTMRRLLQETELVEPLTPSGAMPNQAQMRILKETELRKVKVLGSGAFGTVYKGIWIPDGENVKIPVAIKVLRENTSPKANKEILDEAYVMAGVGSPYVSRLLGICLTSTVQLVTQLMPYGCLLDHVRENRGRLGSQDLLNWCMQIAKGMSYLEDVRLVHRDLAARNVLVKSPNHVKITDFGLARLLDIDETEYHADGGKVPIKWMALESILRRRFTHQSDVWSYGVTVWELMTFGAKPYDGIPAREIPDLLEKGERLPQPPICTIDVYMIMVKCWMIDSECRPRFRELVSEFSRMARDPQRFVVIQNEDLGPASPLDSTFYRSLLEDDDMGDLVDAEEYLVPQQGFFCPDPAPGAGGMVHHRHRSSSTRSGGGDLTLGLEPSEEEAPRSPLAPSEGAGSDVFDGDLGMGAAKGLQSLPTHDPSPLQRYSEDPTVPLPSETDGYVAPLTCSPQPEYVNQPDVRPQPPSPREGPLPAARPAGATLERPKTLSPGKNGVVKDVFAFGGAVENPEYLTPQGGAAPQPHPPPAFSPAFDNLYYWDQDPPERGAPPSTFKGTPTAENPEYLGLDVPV

As to `NC(=O)Nc1ccc2ncnc(Nc3ccc(OCc4cccc(F)c4)c(Cl)c3)c2c1`, the IC50 in assay [1] was 2.03 nM; in assay [2] it was 26.8 nM.

Turning to `Fc1cccc(COc2ccc(Nc3ncnc4ccc(NC(=S)NCCN5CCCCC5)cc34)cc2Cl)c1`, the IC50 in [2] came to 40.6 nM; in assay [5] it was 2160 nM; in [6] it was 5700 nM; in assay [8], 340 nM. Besides, the “growth inhibition (GI)” value in assay [3] and in [4] was “Active” in each case. In addition, the “Ratio IC50” value in assay [7] turned out to be 3. Moreover, the inhibition result in assay [9], in assay [10], in assay [11] and in assay [12] was “Active” throughout.

`S=C(NCCN1CCOCC1)Nc1ccc2ncnc(Nc3cccc(Br)c3)c2c1`: the IC50 in [1] worked out at 1.81 nM.

`CC(=O)Nc1ccc2ncnc(Nc3ccc(OCc4cccc(F)c4)c(Cl)c3)c2c1`: the concentration for half-maximal inhibition (IC50) turned out to be 3.96 nM in assay [1]; 32.3 nM in assay [2]; 662 nM in [5]; 8310 nM in assay [6]; 57 nM in [8]. Further, the “growth inhibition (GI)” value in assay [3] and in [4] was “Active” throughout. In addition, the inhibition entry in assay [9], in assay [10], in [11] and in assay [12] was “Active” each time.

With `CC(=O)Nc1ccc2ncnc(Nc3ccc(F)c(Cl)c3)c2c1`, the IC50 in assay [1] is 0.662 nM; in assay [5], 225 nM; in assay [6] it was 12600 nM. The inhibition result in [9], in assay [10], in assay [11] and in assay [12] was “Active” in each case.

With `NC(=O)Nc1ccc2ncnc(Nc3ccc(F)c(Cl)c3)c2c1`, the IC50 in assay [1] turned out to be 0.854 nM; in [5] it was 961 nM; in [6], 21700 nM. Also, the inhibition result in assay [9], in [10], in assay [11] and in assay [12] was “Active” in each case.

On to `C#Cc1cccc(Nc2ncnc3ccc(NC(N)=O)cc23)c1`, for which the half-inhibitory concentration (IC50) in assay [1] came to 2.22 nM.

As for `O=C(NCCN1CCOCC1)Nc1ccc2ncnc(Nc3ccc(F)c(Cl)c3)c2c1`, in assay [1], the half-inhibitory concentration (IC50) turned out to be 2.92 nM.

Turning to `CS(=O)(=O)CCNCc1ccc(-c2ccc3ncnc(Nc4ccc(OCc5cccc(F)c5)c(Cl)c4)c3c2)o1` [LAPATINIB], in assay [8], the 50% inhibitory concentration (IC50) was 31 nM.

Regarding `O=C(NCCN1CCCCC1)Nc1ccc2ncnc(Nc3ccc(F)c(Cl)c3)c2c1`, in assay [1], the IC50 was 1.06 nM.

Consider `O=C(NCCN1CCCCC1)Nc1ccc2ncnc(Nc3ccc(OCc4cccc(F)c4)c(Cl)c3)c2c1`, for which the concentration for half-maximal inhibition (IC50) in [2] came to 19.2 nM; in assay [5], 1580 nM; in [6], 2160 nM; in assay [8], 760 nM. For the same molecule, the “growth inhibition (GI)” value in assay [3] and in assay [4] was “Active” throughout. Also, the “Ratio IC50” value in assay [7] is 8. Also, the inhibition entry in assay [9], in assay [10], in assay [11] and in assay [12] was “Active” in each case.

On to `Fc1cccc(COc2ccc(Nc3ncnc4ccc(NC(=S)NCCCN5CCOCC5)cc34)cc2Cl)c1`, for which the IC50 in assay [1] was 1.5 nM; in assay [2] it was 12.1 nM.

`Fc1ccc(Nc2ncnc3ccc(NC(=S)NCCN4CCOCC4)cc23)cc1Cl`: the IC50 in [1] came out at 2.25 nM.

Consider `C#Cc1cccc(Nc2ncnc3ccc(NC(C)=O)cc23)c1`, for which the IC50 in assay [1] amounted to 2.04 nM.

`O=C(NCCN1CCCCC1)Nc1ccc2ncnc(Nc3cccc(Br)c3)c2c1`: in assay [1], the IC50 was found to be 0.772 nM.

With `NC(=O)Nc1ccc2ncnc(Nc3ccc(Br)cc3)c2c1`, the IC50 in assay [1] stood at 0.803 nM.

Take `Fc1ccc(Nc2ncnc3ccc(NC(=S)NCCN4CCCCC4)cc23)cc1Cl`: the 50% inhibitory concentration (IC50) in [1] was found to be 3.7 nM.

`Fc1ccc(Nc2ncnc3ccc(NC(=S)NCCCN4CCOCC4)cc23)cc1Cl`: the 50% inhibitory concentration (IC50) in assay [1] is less than 0.495 nM.

Turning to `O=C(NCCN1CCOCC1)Nc1ccc2ncnc(Nc3cccc(Br)c3)c2c1`, the 50% inhibitory concentration (IC50) in assay [1] was determined as 1.43 nM.

In the case of `Fc1cccc(COc2ccc(Nc3ncnc4ccc(NC(=S)NCCN5CCOCC5)cc34)cc2Cl)c1`, the IC50 in [1] came out at 2.26 nM; in [2], 33.1 nM.

Take `S=C(NCCN1CCOCC1)Nc1ccc2ncnc(Nc3ccc(Cl)c(Cl)c3)c2c1`: in [1], the IC50 came to 9.05 nM.

With `S=C(NCCN1CCOCC1)Nc1ccc2ncnc(Nc3ccc(Cl)cc3)c2c1`, the IC50 in assay [1] is 5.06 nM.
